According to ChEMBL document CHEMBL1177712, “Synthesis and characterization of in vitro and in vivo profiles of hydroxybupropion analogues: aids to smoking cessation” (J Med Chem, 2010):
Activity calls are given as the source filed them.

Assays:
[1] = test system: Mus musculus; assay: Smoke cessation activity in sc dosed ICR mouse assessed as inhibition of nicotine-induced antinociception administered 15 mins before nicotine challenge measured after 5 mins of nicotine infusion by tail-flick assay; assay type: functional, organism-based
Summary of the method: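 Radiant-heat tail-flick latency was read 5 min later (10 s cutoff; baseline 2–4 s) and expressed as %MPE. AD₅₀ came from at least four doses, with at least 8 mice per dose.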

[2] = test system: Mus musculus; assay: Smoke cessation activity in sc dosed ICR mouse assessed as inhibition of nicotine-induced increase in locomotor activity administered 15 mins before nicotine challenge measured after 5 mins of nicotine infusion; assay type: functional, organism-based
[3] = test system: Mus musculus; assay: Smoke cessation activity in sc dosed ICR mouse assessed as inhibition of nicotine-induced antinociception administered 15 mins before nicotine challenge measured after 5 mins of nicotine infusion by hotplate assay; assay type: functional, organism-based
Summary of the method: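 Male ICR mice (20–25 g) were pretreated with saline or test drug 15 min before nicotine at 2.5 mg/kg sc. They were tested 5 min later on a 55 °C hot plate (40 s cutoff), and the result was expressed as %MPE. AD₅₀ came from at least four doses, with at least 8 mice per dose.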

[4] = test system: Mus musculus; assay: Smoke cessation activity in sc dosed ICR mouse assessed as inhibition of nicotine-induced hypothermia administered 15 mins before nicotine challenge measured after 30 mins of nicotine infusion; assay type: functional, organism-based
Summary of the method: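 Male ICR mice (20–25 g) were pretreated with test drug or saline 15 min before nicotine at 2.5 mg/kg sc. Rectal temperature was taken before and 30 min after nicotine, and the change was calculated. Room temperature was 21–24 °C. AD₅₀ came from at least four doses, with at least 8 mice per dose.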

[5] = molecular target: Acetylcholine receptor; alpha1/beta1/delta/gamma (Homo sapiens, UniProt P02708+P07510+P11230+Q07001); assay: Antagonist activity at alpha-1-beta-1-gamma-delta nicotinic receptor in human TE671 cells assessed as inhibition varbamylcholine-induced radiolabeled Rb+ influx at by liquid scintillation counting; assay type: functional, cell-based, TE-671
Chain of Acetylcholine receptor; alpha1/beta1/delta/gamma (P02708 whole entry): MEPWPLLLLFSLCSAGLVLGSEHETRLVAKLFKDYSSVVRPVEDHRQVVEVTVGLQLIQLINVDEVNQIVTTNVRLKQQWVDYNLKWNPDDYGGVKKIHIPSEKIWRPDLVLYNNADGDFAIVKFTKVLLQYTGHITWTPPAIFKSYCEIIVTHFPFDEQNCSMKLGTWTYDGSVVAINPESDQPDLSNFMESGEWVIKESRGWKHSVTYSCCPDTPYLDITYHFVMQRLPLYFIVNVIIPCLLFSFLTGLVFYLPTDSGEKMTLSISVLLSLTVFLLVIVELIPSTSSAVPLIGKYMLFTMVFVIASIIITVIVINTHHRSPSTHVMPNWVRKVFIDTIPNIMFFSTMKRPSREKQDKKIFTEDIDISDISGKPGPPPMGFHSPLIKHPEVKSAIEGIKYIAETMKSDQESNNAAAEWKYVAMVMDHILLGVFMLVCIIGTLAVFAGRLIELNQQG
Chain of Acetylcholine receptor; alpha1/beta1/delta/gamma (P07510 whole entry): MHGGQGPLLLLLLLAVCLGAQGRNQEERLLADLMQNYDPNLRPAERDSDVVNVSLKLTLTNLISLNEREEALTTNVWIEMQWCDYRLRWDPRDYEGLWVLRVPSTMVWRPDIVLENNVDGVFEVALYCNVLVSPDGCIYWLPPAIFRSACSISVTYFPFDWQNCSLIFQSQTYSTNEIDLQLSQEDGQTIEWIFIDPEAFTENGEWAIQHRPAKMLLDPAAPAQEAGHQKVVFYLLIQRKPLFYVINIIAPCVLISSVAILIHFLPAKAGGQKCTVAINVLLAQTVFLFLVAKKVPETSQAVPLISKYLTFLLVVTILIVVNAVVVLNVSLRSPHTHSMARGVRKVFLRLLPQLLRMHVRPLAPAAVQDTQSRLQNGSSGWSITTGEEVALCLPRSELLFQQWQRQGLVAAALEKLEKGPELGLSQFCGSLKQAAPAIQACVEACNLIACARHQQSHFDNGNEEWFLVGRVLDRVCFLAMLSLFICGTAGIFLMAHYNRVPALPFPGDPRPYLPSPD
Chain of Acetylcholine receptor; alpha1/beta1/delta/gamma (P11230 whole entry): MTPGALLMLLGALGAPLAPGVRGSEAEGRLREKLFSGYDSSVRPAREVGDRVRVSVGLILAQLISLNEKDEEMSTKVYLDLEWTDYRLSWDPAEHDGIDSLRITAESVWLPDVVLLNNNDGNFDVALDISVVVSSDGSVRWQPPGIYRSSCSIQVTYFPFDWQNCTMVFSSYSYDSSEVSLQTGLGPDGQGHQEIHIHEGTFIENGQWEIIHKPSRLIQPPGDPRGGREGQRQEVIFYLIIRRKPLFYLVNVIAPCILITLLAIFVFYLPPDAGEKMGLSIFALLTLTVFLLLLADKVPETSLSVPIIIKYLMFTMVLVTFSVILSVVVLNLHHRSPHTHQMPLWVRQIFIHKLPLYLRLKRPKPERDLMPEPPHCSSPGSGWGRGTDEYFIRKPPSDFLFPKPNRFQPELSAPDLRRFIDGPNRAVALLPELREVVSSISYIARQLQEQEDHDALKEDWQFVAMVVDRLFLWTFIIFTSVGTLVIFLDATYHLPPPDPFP
Chain of Acetylcholine receptor; alpha1/beta1/delta/gamma (Q07001 whole entry): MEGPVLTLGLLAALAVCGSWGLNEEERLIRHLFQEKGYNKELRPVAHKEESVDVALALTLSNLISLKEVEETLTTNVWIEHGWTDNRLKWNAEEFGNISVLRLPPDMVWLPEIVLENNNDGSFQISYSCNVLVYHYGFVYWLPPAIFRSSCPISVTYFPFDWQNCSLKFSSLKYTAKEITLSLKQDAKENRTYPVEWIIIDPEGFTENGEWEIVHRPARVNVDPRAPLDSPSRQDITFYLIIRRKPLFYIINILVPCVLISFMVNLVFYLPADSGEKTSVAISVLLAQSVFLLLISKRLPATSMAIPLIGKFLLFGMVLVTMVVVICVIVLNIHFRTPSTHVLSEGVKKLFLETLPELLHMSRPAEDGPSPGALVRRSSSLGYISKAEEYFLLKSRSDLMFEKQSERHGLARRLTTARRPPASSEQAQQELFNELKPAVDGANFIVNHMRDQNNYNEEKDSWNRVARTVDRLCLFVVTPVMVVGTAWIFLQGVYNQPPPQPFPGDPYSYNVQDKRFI
Summary of the method: (§1)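 ⁸⁶Rb⁺-loaded human cells were given a 5-min efflux with carbamylcholine at EC₈₀–EC₉₀ plus graded test ligand. Non-specific efflux, taken with 100 μM mecamylamine or buffer, was subtracted. IC₅₀ came from a Hill fit of three independent experiments, with SEM given as a multiplication factor.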

[6] = test system: Mus musculus; assay: Toxicity in sc dosed ICR mouse assessed occurrence of sedation; assay type: organism-based; details: in vivo
[7] = test system: Mus musculus; assay: Toxicity in sc dosed ICR mouse assessed occurrence of convulsion; assay type: organism-based; details: in vivo
[8] = molecular target: Neuronal acetylcholine receptor; alpha4/beta2 (Homo sapiens, UniProt P17787+P43681); assay: Agonist activity at alpha4beta2 nicotinic receptor in human SH-EP1 cells assessed as induction of radiolabeled Rb+ influx at 0.005 to 100 uM by liquid scintillation counting; assay type: functional, cell-based
Summary of the method: (§2)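 Cells were labelled with ⁸⁶Rb⁺ for at least 4 h, then exposed for 5 min in efflux buffer (pH 7.4) to test ligand alone at ~5 nM to 100 μM. The lines were TE671/RD (muscle α1β1γδ), SH-SY5Y (α3β4*) and transfected SH-EP1-hα4β2 or -hα4β4. Efflux was Cerenkov-counted. Non-specific efflux was subtracted, and results were normalized to specific efflux from carbamylcholine (1 mM; 3 mM for SH-SY5Y).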

[9] = molecular target: T1, Neuronal acetylcholine receptor; alpha4/beta4 (Homo sapiens, UniProt P30926+P43681); assay: Agonist activity at alpha4beta4 nicotinic receptor in human SH-EP1 cells assessed as induction of radiolabeled Rb+ influx at 0.005 to 100 uM by liquid scintillation counting; assay type: functional, cell-based; summary of the method: as §2
T1 sequence (P30926 whole entry): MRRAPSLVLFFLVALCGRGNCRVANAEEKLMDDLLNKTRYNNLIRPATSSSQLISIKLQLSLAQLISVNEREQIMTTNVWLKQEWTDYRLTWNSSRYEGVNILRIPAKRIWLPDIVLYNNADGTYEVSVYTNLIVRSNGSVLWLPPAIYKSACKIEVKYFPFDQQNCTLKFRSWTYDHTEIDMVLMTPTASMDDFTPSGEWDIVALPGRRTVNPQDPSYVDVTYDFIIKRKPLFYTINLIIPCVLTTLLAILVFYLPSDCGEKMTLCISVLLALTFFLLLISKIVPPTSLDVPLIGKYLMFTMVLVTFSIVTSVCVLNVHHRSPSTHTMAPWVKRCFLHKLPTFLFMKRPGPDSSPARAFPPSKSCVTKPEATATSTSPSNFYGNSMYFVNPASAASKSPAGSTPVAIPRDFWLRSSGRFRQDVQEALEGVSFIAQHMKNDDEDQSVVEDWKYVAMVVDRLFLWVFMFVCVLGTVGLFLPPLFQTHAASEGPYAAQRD
T1 sequence (P43681 whole entry): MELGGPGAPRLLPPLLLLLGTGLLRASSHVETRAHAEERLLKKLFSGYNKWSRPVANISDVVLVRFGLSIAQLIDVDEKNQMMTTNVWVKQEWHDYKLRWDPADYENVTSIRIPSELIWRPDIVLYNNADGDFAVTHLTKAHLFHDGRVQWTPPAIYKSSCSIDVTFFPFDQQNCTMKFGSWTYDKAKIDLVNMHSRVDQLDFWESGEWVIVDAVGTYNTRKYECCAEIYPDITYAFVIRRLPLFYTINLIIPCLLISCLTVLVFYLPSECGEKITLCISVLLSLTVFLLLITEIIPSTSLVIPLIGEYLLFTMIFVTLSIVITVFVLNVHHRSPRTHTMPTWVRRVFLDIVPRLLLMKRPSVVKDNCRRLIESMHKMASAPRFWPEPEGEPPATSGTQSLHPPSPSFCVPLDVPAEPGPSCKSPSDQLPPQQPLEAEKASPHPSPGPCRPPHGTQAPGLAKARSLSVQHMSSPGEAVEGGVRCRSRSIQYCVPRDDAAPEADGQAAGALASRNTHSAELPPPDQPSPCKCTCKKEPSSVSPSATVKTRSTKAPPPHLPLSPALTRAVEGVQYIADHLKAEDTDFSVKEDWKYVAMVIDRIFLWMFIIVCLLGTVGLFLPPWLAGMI

[10] = test system: SH-EP1; assay: Selectivity ratio of IC50 for alpha4beta2 nicotinic receptor in human SH-EP1 cells to IC50 for IC50 for human NET; assay type: cell-based
[11] = molecular target: T1, Neuronal acetylcholine receptor; alpha4/beta4; assay: Antagonist activity at alpha4beta4 nicotinic receptor in human SH-EP1 cells assessed as inhibition varbamylcholine-induced radiolabeled Rb+ influx at by liquid scintillation counting; assay type: functional, cell-based; summary of the method: as §1

Structure (SMILES) | IC50 [1] [mg/kg] | IC50 [2] [mg/kg] | IC50 [3] [mg/kg] | IC50 [4] [mg/kg] | IC50 [5] [µM] | Activity [6] | Activity [7] | Activity [8] | Activity [9] | Ratio IC50 [10] | IC50 [11] [µM]
C[C@@H]1NC(C)(C)CO[C@@]1(O)c1ccccc1 | > 15 | > 15 | > 15 | > 15 | > 100 | Non-toxic | Non-toxic |  |  |  | 
CC[C@@H]1NC(C)(C)CO[C@@]1(O)c1cccc(Cl)c1 | 0.004 | 10.3 | 3.7 | 7 |  | Non-toxic | Non-toxic | inactive | inactive | 67 | 
C[C@@H]1NC(C)(C)CO[C@@]1(O)c1ccc(F)cc1 | 0.013 | > 15 | > 15 | 5.67 |  | Non-toxic | Non-toxic | inactive | inactive | 3 | > 100
Cc1cccc([C@]2(O)OCC(C)(C)N[C@H]2C)c1 | 0.054 | > 15 | 7.6 | 2.3 |  | Non-toxic | Non-toxic | inactive | inactive | 5.3 | 
C[C@@H]1N(C)C(C)(C)CO[C@@]1(O)c1cccc(Cl)c1 | 0.016 | > 15 | > 15 | > 15 |  | Non-toxic | Non-toxic | inactive | inactive |  | 
Cc1ccc([C@]2(O)OCC(C)(C)N[C@H]2C)cc1 | 0.004 | > 15 | > 15 | > 15 |  | Non-toxic | Non-toxic | inactive | inactive |  | 
C[C@@H]1NC(C)(C)CO[C@@]1(O)c1cc(F)cc(F)c1 | 0.0056 | > 15 | > 15 | > 15 |  | Non-toxic | Non-toxic | inactive | inactive |  | 
C[C@@H]1NC(C)(C)CO[C@@]1(O)c1ccc(F)c(F)c1 | 0.006 | > 15 | > 15 | > 15 |  | Non-toxic | Non-toxic | inactive | inactive |  | > 100
C[C@@H]1NC(C)(C)CO[C@@]1(O)c1ccc(Cl)cc1 | 0.019 | > 15 | > 15 | > 15 |  | Non-toxic | Non-toxic | inactive | inactive |  | 
C[C@@H]1NC(C)(C)CO[C@@]1(O)c1cccc(Cl)c1 [RADAFAXINE] | 0.2 | 0.9 | 1 |  |  | Non-toxic | Non-toxic |  |  |  | 
C[C@@H]1N(C)C(C)(C)CO[C@@]1(O)c1ccc(Cl)cc1 | 0.32 | > 15 | > 15 | > 15 |  | Non-toxic | Non-toxic | inactive | inactive |  | 
